Sampled rows, rich in hits. Any-hit rate of the full collection: about 2.2%.
TRAIL sens C8: sensitizes caspase-8 expressing cells to TRAIL; NB7+C8 cells + TRAIL, ATPlite viability luminescence; inhibition (viability loss, TRAIL sensitization), % at 10 µM; 360,000 tested, 1% active; AID 624354;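 active = compounds causing at least 50% loss of cell viability in the single-dose screen, relative to plate controls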
FLuc stim CS: affects firefly luciferase, flagging false hits in luciferase stimulation screens | activation factor at 10 µM | AID 1027 | ATPlite luciferase biochemical, luminescence, 10 min; 0 = ATP-free wells, 1 = DMSO control | 200,000 tested, under 10 active | P08659;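 active = luciferase activation factor, scaled between plate controls, of at least 2 with compound at 10 µM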
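assay system = Luciferase/luciferin detection reagent, cell-free biochemical luciferase assay | also added = ATP substrate | times = 10 min post-reagent at room temperature | measured by = luminescence from luciferase reaction | measure = luciferase activation, seen as luminescence increase over controls | benchmarks = low control with PBS replacing ATP, high control enzyme plus ATP without compound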
PKD1 kinase inh: blocks activity of human protein kinase D1 | PKD1 kinase fluorescence polarization assay | inhibition, % (test concentration not listed) | AID 797 | 200,000 tested, 0.056% active; in the data active = inhibition above about 50%
Target sequence (Q15139 whole entry, looked up): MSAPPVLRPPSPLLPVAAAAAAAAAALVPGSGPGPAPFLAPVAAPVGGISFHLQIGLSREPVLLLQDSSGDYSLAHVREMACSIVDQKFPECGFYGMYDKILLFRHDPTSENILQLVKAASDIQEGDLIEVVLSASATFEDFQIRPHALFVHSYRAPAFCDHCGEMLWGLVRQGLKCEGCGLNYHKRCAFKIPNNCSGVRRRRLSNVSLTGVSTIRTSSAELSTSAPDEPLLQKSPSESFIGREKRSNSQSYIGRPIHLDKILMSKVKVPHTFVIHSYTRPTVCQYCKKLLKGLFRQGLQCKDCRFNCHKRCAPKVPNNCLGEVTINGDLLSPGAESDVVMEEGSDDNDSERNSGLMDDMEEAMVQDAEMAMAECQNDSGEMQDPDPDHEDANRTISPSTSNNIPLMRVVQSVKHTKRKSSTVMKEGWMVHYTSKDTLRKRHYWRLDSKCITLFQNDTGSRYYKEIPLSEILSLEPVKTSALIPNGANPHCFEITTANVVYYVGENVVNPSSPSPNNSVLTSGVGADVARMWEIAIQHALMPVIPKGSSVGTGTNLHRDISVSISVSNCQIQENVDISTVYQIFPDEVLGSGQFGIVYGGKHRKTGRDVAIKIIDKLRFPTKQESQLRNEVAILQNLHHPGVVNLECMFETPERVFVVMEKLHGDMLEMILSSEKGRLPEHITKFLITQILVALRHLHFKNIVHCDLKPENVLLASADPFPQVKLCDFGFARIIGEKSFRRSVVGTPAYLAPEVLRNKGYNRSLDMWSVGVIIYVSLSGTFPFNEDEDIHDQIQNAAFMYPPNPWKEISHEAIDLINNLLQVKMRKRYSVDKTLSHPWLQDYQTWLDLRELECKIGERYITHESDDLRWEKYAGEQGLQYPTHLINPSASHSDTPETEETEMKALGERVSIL
PPC-1+TRAIL kill: PPC-1 cancer cell killing with TRAIL present; PPC-1 cells + TRAIL, ATPLite viability luminescence; cell killing (% activity), % at 4 µM or 5 µM; 220,000 tested, 0.41% active;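 active = cell killing above 50% in the first pass at 4 µM, then a duplicate retest at 5 µM averaging 50% or more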
Wee1 stabilizer: inhibitors of human Wee1 degradation | HeLa Luc-Wee1K328M stability, luciferase luminescence; 100% = proteasome inhibitor MG132 effect | 220,000 tested, 1.2% active | reporter increase, % at 5 µM | AID 1321;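 active = activation above the mean of all tested compounds plus 3 SD, set per screening run, cut at about 8.8% in these data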;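 also: cells exposed to compound for 20 h before luminescence read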
FLuc inh counter: inhibits firefly luciferase, flagging false hits in luciferase inhibition screens; P08659; 200,000 tested, 1.5% active; ATPLite firefly luciferase biochemical luminescence, 10 min; inhibition, % at 10 µM;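 active = inhibition above about 50% when tested at 10 µM, limit read from the data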
A number is an active result; - = inactive; . = not tested or not shown.

SMILES	TRAIL sens C8	FLuc stim CS	PKD1 kinase inh	PPC-1+TRAIL kill	Wee1 stabilizer	FLuc inh counter
COC(=O)c1c(-c2ccccc2)csc1N1C(=O)Nc2ccccc2N1O	-	-	-	-	-	71
O=C(COC(=O)CC1CC2CCC1C2)Nc1ccccc1[N+](=O)[O-] (configuration not stated)	-	.	.	.	.	.
CC1(C)C(=O)Nc2ccccc2N1C(=O)COC(=O)c1ccc(NC(N)=O)cc1	-	.	.	.	.	.
CCN(CC)c1ccc(NC(=O)CCCCCN2C(=O)c3ccccc3C2=O)cc1	-	-	-	-	11	-
COc1cc2c(cc1OC)CN(C(=O)COc1ccccc1[N+](=O)[O-])CC2	-	.	.	.	.	.
COc1ccc(-c2cc(-c3ccccc3)no2)cc1	59	.	.	.	.	.
Cc1ccc(NC(=O)/C(C#N)=C(\N)C(Cl)(Cl)Cl)nc1	-	-	-	-	-	83.3
COc1ccccc1CNc1cc(C)ccc1C	-	-	-	-	9.5	-
Oc1cccc(/C=N/NC(=S)Nc2cccnc2)c1O	55.5	-	-	-	-	-
CCn1c2ccccc2nc2cc3c(cc21)c(Cl)c(=O)c1ccccc13	79	.	.	.	.	.
Cn1c(=O)c(C(=O)Nc2cnccn2)c(O)c2ccccc21	.	-	.	-	.	-
CCc1ccc(C(=O)COC(=O)c2nn(C)c(=O)c3ccccc23)cc1	-	-	-	-	-	-
CCOC(=O)C1CN(C(=O)OCC)CC1=NNC(N)=O (configuration not stated)	-	.	.	.	.	.
O=[n+]1cc(-c2ccccc2)n([O-])c2c1CCC2	-	-	-	-	9.7	-
Brc1ccc2c(c1)OCCOCCOc1cc(Br)ccc1OCCOCCOCCO2	-	-	-	-	-	-
COc1ccc(-c2cc3c(=O)n(CC(=O)NCCCN4CCC(Cc5ccccc5)CC4)ncn3n2)cc1	83	.	.	.	.	.
Cc1ccc(C(=O)/C=C2\NCCNC2=O)cc1	-	-	-	-	-	67
CN(C(=O)CSc1nnc(-c2cccs2)n1C1CC1)C1CCS(=O)(=O)C1 (configuration not stated)	-	.	.	.	.	.
C=CCn1c(SC(C)C#N)nc2sc(CC)cc2c1=O (configuration not stated)	-	-	-	-	11	-
Cc1ccc(Cn2c(C)c3cnn(CC(=O)NC4CCCC4)c(=O)c3c2C)cc1	-	.	.	.	.	.
COc1ccc(OCc2cc(C(=O)NCC(C)Oc3cccnc3)no2)c(Cl)c1 (configuration not stated)	-	.	.	.	.	.
COc1ccc(C2(c3ccc(OC)cc3)NC(=O)N(CC(=O)NCC(C)c3ccccc3)C2=O)cc1 (configuration not stated)	-	.	.	.	.	.
CN1CCN(C(=O)C2=C[C@@H](c3ccc(Br)cc3)C[C@@H](OCc3ccc(CO)cc3)O2)CC1	-	-	-	-	9.8	-
Cc1ccc(C(=O)Cn2nc(C)c([N+](=O)[O-])c2C)c(C)c1	-	-	-	-	-	-
O=C(Sc1cccc2cccnc12)c1ccccc1Br	-	.	.	.	.	.
SMILES	TRAIL sens C8	FLuc stim CS	PKD1 kinase inh	PPC-1+TRAIL kill	Wee1 stabilizer	FLuc inh counter
CCOC(=O)c1cccc(NC(=O)c2ccc(N(C)C)cc2)c1	-	-	-	-	-	60.2
CCCCCC(=O)NC(=S)NC1C2CC3CC(C2)CC1C3 (configuration not stated)	-	.	.	-	-	.
OC(CN1CCN(Cc2ccccc2)CC1)c1ccccc1 (configuration not stated)	-	-	-	-	-	-
NC1=NC[C@H](CC2CCCCC2)N1CCc1cc(C(F)(F)F)cc(C(F)(F)F)c1	60	.	.	-	.	.
CCOC(=O)C1=C(O)/C(=C/c2cn(CC(=O)NCC3CCCO3)c3ccccc23)SC1=Nc1ccc(C)cc1 (configuration not stated)	57	.	-	.	-	.
CCN(c1ccccc1)S(=O)(=O)c1nnc(NC(=O)C(C)C)s1	-	.	.	.	.	.
CC1(C)N=C(N)N=C(N)N1c1ccccc1	85	-	-	-	-	-
COc1cc2cc(CN(C(=O)NC3CCCCC3)C3CCCC3)c(=O)[nH]c2cc1OC	-	-	-	-	8.8	-
CC(C)(C)NC(=O)CSc1nc2ccccc2c(=O)[nH]1	-	.	.	-	9.6	.
Cc1cccc(NC(=O)CNC(=O)CSc2ncccn2)c1C	-	.	.	.	.	.
CN(C)/C=C/C(=O)c1ccccc1	-	.	.	-	-	.
O=Nc1ccc(NOC(=O)c2ccc(Br)cc2)cc1	.	-	-	-	-	86.8
O=C(Nc1ccc2oc(-c3ccccc3F)nc2c1)c1ncn[nH]1	-	-	-	-	-	53
Cc1cccc(N(C(=O)c2csnn2)C(C(=O)NCc2ccccc2)c2cccs2)c1 (configuration not stated)	-	.	.	.	.	.
Fc1cccc(-c2cc3nc(-c4ccccc4)cc(N4CCC5(CC4)OCCO5)n3n2)c1	-	-	-	-	-	-
O=C(O)c1cc(=S)nc[nH]1	-	.	.	.	.	.
CC(=O)Nc1ccccc1C(=O)C(=O)Nc1cccc(C(=O)N2CC(C)CC(C)C2)c1 (configuration not stated)	-	-	-	-	-	-
CC(=O)Nc1ccc(-c2nnn(CC(=O)Nc3ccc4c(c3)OCO4)n2)cc1Cl	-	-	-	-	-	-
NC(=O)c1ccccc1NC(=O)/C=C/c1ccccc1	60	-	-	-	-	82
COC(=O)c1sc(NC(=S)NC(=O)c2ccccc2Cl)nc1C	-	-	-	-	-	67.3
Cc1ccc(OCCNC(=O)C2CC(=O)N(Cc3ccccc3)C2)cc1 (configuration not stated)	-	.	.	.	.	.
C/C(CC(=O)Nc1ccccn1)=N\NC(=O)C(=O)Nc1cccc(C)c1	-	-	-	-	-	-
CC(NS(=O)(=O)c1ccccc1)C1COc2ccccc2O1 (configuration not stated)	-	-	-	-	13	-
O=Nc1ccc(O)c2ncccc12	-	.	.	-	-	.
CCN(CC)S(=O)(=O)c1ccc(Cl)c(C(=O)NNC(=O)c2csc(N3CCOCC3)n2)c1	-	.	.	.	.	.
SMILES	TRAIL sens C8	FLuc stim CS	PKD1 kinase inh	PPC-1+TRAIL kill	Wee1 stabilizer	FLuc inh counter
CC(C)(C)NC(=O)CSc1nc(-c2ccc(F)cc2)cs1	-	-	-	-	-	55.1
Cc1cccc(NC(=O)Cn2nc(-c3cccs3)ccc2=O)c1C	-	.	.	.	.	.
O=C(Nc1ccc(OCC(=O)N2CCOCC2)cc1)c1ccccc1F	61	.	.	.	.	.
Cn1c(=O)c2c(ncn2CC(=O)OCC(=O)NCc2ccc(F)cc2)n(C)c1=O	-	.	.	.	.	.
O=Nc1ccc(NO)c2ccccc12	71	.	.	.	.	.
O=C1CN(c2nc(-c3ccccc3)c3cc(Cl)ccc3n2)c2ccccc2N1	-	-	-	-	-	-
O=C(/C=C\Nc1cccc(F)c1)c1cccs1	-	-	-	-	-	79
Cc1ccc(C)c(S(=O)(=O)N2CCN(C(=O)CCNS(=O)(=O)c3ccccc3)CC2)c1	-	.	.	.	.	.
CC(OC(=O)c1cc(O)c2ccccc2c1O)C(=O)Nc1ccc(C(N)=O)cc1 (configuration not stated)	57.4	.	.	.	.	.
COc1ccc(OCc2nc(C#N)c(N3CCN(c4ccc(OC)cc4)CC3)o2)cc1	-	-	-	.	-	-

Compound activity: PubChem BioAssay, several laboratories
